An excerpt weighted towards active compounds, which were near 4.1% of everything screened.
KCNQ1 pot: human KCNQ1 channel potentiation or activation; AID 2648; P51787; B-score at 10 µM; 310,000 tested, 0.35% active; CHO-K1 KCNQ1, thallium flux FluxOR fluorescence; stronger effect = higher value;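 active = fluorescence ratio B-score, a plate-corrected score, at least three library SD, with initial intensity B-score within 5 SD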
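Material: CHO-K1 cells stably expressing KCNQ1. Medium: assay buffer for compound exposure, DMSO matched across wells. Reagent: K+/Tl+ depolarizing stimulus. Compound dosing: single-concentration screen. Times: 37 °C overnight plating, 90-min dark dye load, 20-min compound pretreatment. Technique: FluxOR Tl+ flux fluorescence.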
KCNQ1 block: human KCNQ1 channel inhibition; P51787; CHO-K1 KCNQ1, FluxOR thallium flux fluorescence; stronger effect = higher value; B-score at 10 µM; 310,000 tested, 1.3% active; AID 2642;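 active = compounds whose thallium flux B-score, printed positive for inhibition, exceeds three library SD while starting fluorescence stays within three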;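 note: channel opened by potassium depolarization with thallium stimulus after 20 min compound exposure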
Cl transport mod: KCC2 (human) Cl- transport modulation | B-score of Tl+ flux slope (higher = more flux/activation; lower = inhibition) at 10 µM | AID 1456 | KCC2 cells, thallium flux FluoZin-2 fluorescence | 190,000 tested, 2.2% active;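 active = thallium flux slope and its plate-corrected score both differing from the plate sample mean at a set confidence after two filtering rounds, in either direction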;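 note: slope of fluorescence scaled to starting intensity during 10 to 20 s after thallium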
KCNK3 inh: human KCNK3 channel inhibition, primary screen | B-score at 10 µM | CHO-KCNK3 thallium flux, FluxOR fluorescence; stronger effect = lower value | 340,000 tested, 0.84% active | AID 602410 | O14649;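 active = B-score under library mean minus 4 SD, starting fluorescence ratio at most library mean plus 5 SD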;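 note: more negative B-score means stronger inhibition of thallium flux through KCNK3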
Target sequence (O14649 whole entry, looked up): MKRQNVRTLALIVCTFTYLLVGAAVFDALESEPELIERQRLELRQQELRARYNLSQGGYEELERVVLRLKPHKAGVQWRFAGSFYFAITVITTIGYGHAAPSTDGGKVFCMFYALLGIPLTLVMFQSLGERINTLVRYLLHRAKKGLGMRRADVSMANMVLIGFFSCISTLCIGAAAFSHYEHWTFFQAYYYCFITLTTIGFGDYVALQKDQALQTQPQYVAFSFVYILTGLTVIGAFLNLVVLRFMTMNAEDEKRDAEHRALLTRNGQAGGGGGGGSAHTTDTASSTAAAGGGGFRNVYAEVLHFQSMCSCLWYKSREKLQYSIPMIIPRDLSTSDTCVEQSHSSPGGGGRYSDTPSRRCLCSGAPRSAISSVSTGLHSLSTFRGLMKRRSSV
hERG protect: shields human hERG channel from block by proarrhythmic agents | CHO-hERG, FluxOR thallium flux, dofetilide IC70 present | activation (rescue from dofetilide block), less the hit threshold, % at 10 µM | 310,000 tested, 0.51% active | AID 1511;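 active = activation above the mean of controls blocked by dofetilide plus 5 SD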;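 note: thallium influx through hERG after potassium depolarization seen as dye fluorescence rise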
KCNK9 block: blocks the human KCNK9 two-pore domain potassium channel. Q9NPC2. HEK293 KCNK9, FluxOR thallium flux fluorescence; stronger effect = lower value. B-score at 10 µM. 310,000 tested, 1.2% active. AID 488922;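 active = ratio B-score over 3 SD below the library mean, with starting fluorescence within 5 SD of its mean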;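 note: negative B-score means less thallium flux so channel inhibition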
KCNK9 inh conf: human KCNK9 inhibitor confirmation; shares compounds with KCNK9 block; HEK293 KCNK9 cells, FluxOR thallium flux fluorescence; inhibition, % at 10 µM; 4,900 tested, 43% active;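 active = thallium signal inhibited by more than 5 SD of the compound-free buffer control wells, on both duplicate plates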;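 note: 0% = assay buffer control wells without compound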
Kir2-1 spec: selectivity of KCNK9 modulators against mouse Kir2.1; shares compounds with KCNK9 block; Kir2.1 cells, FluxOR thallium flux fluorescence; inhibition, % at 10 µM; 4,900 tested, 4% active; AID 492993;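 active = thallium signal drop more than 5 SD beyond the mean of the no-compound control wells, seen in both duplicate plates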;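 note: signal is fluorescence rise after thallium addition divided by baseline fluorescence; plate controls were assay buffer only for no effect and full block by chlorpromazine control for full effect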
HEK293 Tl ctr: non-induced cell nonspecific activity of KCNK9 modulators; shares compounds with KCNK9 block; non-induced KCNK9-HEK293, FluxOR thallium flux; inhibition, % at 10 µM; 4,900 tested, 40% active;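 active = thallium signal drop beyond 5 SD of the untreated control mean, on both duplicate plates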;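 note: plate controls were buffer only IC0 wells for no effect and SID17386958 at its maximal inhibitory level for full effect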
The depositor's hits bear a star.

Screening c1ccc2sc(SCSc3nc4ccccc4s3)nc2c1 returned KCNQ1 pot inactive, KCNQ1 block inactive, Cl transport mod 2.1, KCNK3 inh inactive, hERG protect -9, KCNK9 block -13*, KCNK9 inh conf 72%*, Kir2-1 spec inactive and HEK293 Tl ctr 38%*.
Screening COC(=O)C1=C(N)Oc2cc(C)n(Cc3ccco3)c(=O)c2C1c1cccc(Cl)c1 (centres undefined) returned KCNQ1 pot inactive, KCNQ1 block inactive, KCNK3 inh inactive, hERG protect -4, KCNK9 block -13*, KCNK9 inh conf 46%*, Kir2-1 spec inactive and HEK293 Tl ctr 45%*.
Screening COC(=O)c1cccc(NC(=O)NC(=O)c2ccccc2Cl)c1 returned KCNQ1 pot inactive, KCNQ1 block inactive, Cl transport mod 0.21, KCNK3 inh inactive, hERG protect -9 and KCNK9 block inactive.
For COc1ccc(C)cc1NC(=O)CN(c1ccc(F)cc1)S(C)(=O)=O the results were KCNQ1 pot inactive, KCNQ1 block inactive, Cl transport mod -0.038, KCNK3 inh inactive, hERG protect -14 and KCNK9 block inactive.
For S=c1[nH]nc(COc2ccccc2)n1/N=C/c1ccc(Cl)cc1 the results were KCNQ1 pot inactive, KCNQ1 block inactive, KCNK3 inh inactive, hERG protect -2 and KCNK9 block inactive.
For CCCC(c1nnnn1CC1CCCO1)N1CCN(c2cc(Cl)ccc2C)CC1 (centres undefined) the results were KCNQ1 pot inactive, KCNQ1 block inactive, KCNK3 inh inactive, hERG protect -8 and KCNK9 block inactive.
For Cc1cccc(C(=O)Nc2sc(-c3ccccc3)cc2C(=O)O)c1 the results were KCNQ1 pot inactive, KCNQ1 block inactive, Cl transport mod 1.3, KCNK3 inh inactive, hERG protect -22, KCNK9 block inactive, KCNK9 inh conf inactive, Kir2-1 spec inactive and HEK293 Tl ctr inactive.
For CCc1ccc(S(=O)(=O)NCCc2csc(-c3ccccc3)n2)s1 the results were KCNQ1 pot inactive, KCNQ1 block inactive, Cl transport mod -1.8, KCNK3 inh inactive, hERG protect -10, KCNK9 block -10*, KCNK9 inh conf 50%*, Kir2-1 spec 38%* and HEK293 Tl ctr 39%*.
CCOc1ccc(C2=Nn3c(nnc3-c3ccco3)SC2)cc1 was read as KCNQ1 pot inactive, KCNQ1 block inactive, Cl transport mod 0.16, KCNK3 inh inactive, hERG protect -12 and KCNK9 block inactive.
Screening COc1ccc(Cc2nc3c([nH]2)c(=O)n(C)c(=O)n3C)cc1OC returned KCNK3 inh inactive.
For CCOC(=O)CSc1nc(C2CC2)cc(-c2ccc(Cl)cc2)c1C#N the results were KCNQ1 pot inactive, KCNQ1 block inactive, Cl transport mod 0.54, KCNK3 inh inactive, hERG protect -4, KCNK9 block -9.5*, KCNK9 inh conf 54%*, Kir2-1 spec inactive and HEK293 Tl ctr inactive.
For C#CCn1c(S(=O)(=O)Cc2ccc(F)cc2)nc(-c2ccccc2)c1-c1ccccc1 the results were KCNQ1 pot inactive, KCNQ1 block inactive, Cl transport mod -0.96, KCNK3 inh inactive, hERG protect -12, KCNK9 block -14*, KCNK9 inh conf 61%*, Kir2-1 spec inactive and HEK293 Tl ctr 31%*.

Compound activity (PubChem BioAssay)
